Published values collected from several papers.
Lines come from different studies, so protocols differ.
Target: Histamine H2 receptor (HRH2, Homo sapiens, UniProt P25021)
Concentration: 10 µM

Structure (SMILES)	read-out	technique	endpoint	value
CC(C)N1CCC[C@H]1CNC(=O)c1cn(C2CCCC2)c(=O)c2c1c1ccccc1n2C	ligand displacement	radioligand	inhibition	25%
Nc1ncc(-c2nc(N3CCOCC3)nc(N3CCOCC3)n2)c(C(F)F)n1	cell-free assay	radioligand	remaining signal	106%
CC(C)Cn1cnc2c(N)nc3ccccc3c21	ligand displacement	radioligand	inhibition	63%
C[C@H](C(=O)N[C@H]1COc2ccccc2[C@@H]1S(C)(=O)=O)c1ccc(F)cc1	cell-free assay	–	inhibition	-11%
CCN(CC)CCCC[C@H](NC(=O)[C@H](CC(C)C)NC(=O)[C@H](C)NC(=O)[C@H](Cc1ccccc1)NC(=O)c1ccc(C(C)(C)C)cc1)C(=O)N[C@@H](CO)C(=O)OC	ligand displacement	radioligand	inhibition	1%
COc1ccc(S(=O)(=O)N2CCCCC2)cc1C	ligand displacement	radioligand	inhibition	< 30%
Clc1ccc2c(C3CCN(CCc4c[nH]c5ccccc45)CC3)c[nH]c2c1	ligand displacement	radioligand	inhibition	53%
Cn1cncc1[C@@](O)(COc1ccc(C#N)cc1-c1ccc(OC(F)(F)F)cc1)c1ccc(C#N)cc1	ligand displacement	–	inhibition	5.38%
COCc1c(-c2cc3cc(C)cc(OC)c3s2)c2c(N)ncnn2c1CN1CCNC(=O)C1	ligand displacement	radioligand	inhibition	-8%
c1ccc(C(NCCNC(c2ccccc2)c2ccccc2)c2ccccc2)cc1	cell-free assay	–	inhibition	99%
CCCCCCCCCCCC(=O)OC[C@@H](COP(=O)(O)OCCNC(=O)c1ccc(Cn2c(=O)[nH]c3c(N)nc(OCCOC)nc32)cc1)OC(=O)CCCCCCCCCCC	ligand displacement	radioligand	inhibition	40%
N#CC1(c2ccccn2)CCN(Cc2cc(C(=O)O)c(=O)n3ccccc23)CC1	cell-free assay	–	inhibition	11.7%
